# Laboratory results as given in ChEMBL document CHEMBL1141653, “New bis(2-aminoimidazoline) and bisguanidine DNA minor groove binders with potent in vivo antitrypanosomal and antiplasmodial activity” (J Med Chem, 2008).
# pIC50: −log10 of the molar value.
# Tested on: not listed separately
# Test: Selectivity index, ratio of IC50 for rat L6 cells to IC50 for Trypanosoma brucei rhodesiense STIB900
# Type: functional
# Conditions: not given
# How it was run: (§1)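 Ratio of the IC₅₀ on L-6 rat skeletal myoblasts to the parasite IC₅₀. Cytotoxicity measured in RPMI 1640 with L-glutamine and 10% FBS, serial dilutions 90 to 0.123 µg/mL, duplicate. After 72 h, Alamar blue (resazurin) added for 2 h. Fluorescence read at ex 536 / em 588 nm.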
row,Compound,Ratio IC50
1,c1cc2c(cc1NC1=NCCN1)Cc1cc(NC3=NCCN3)ccc1-2,17020
2,O=S(=O)(c1ccc(NC2=NCCN2)cc1)c1ccc(NC2=NCCN2)cc1,>6
3,N=C(N)Nc1ccc(C(=O)c2ccc(NC(=N)N)cc2)cc1,13
4,N=C(N)Nc1ccc(Cc2ccc(NC(=N)N)cc2)cc1,17
5,CCOC(CNC(=N)Nc1ccc(Nc2ccc(NC(=N)NCC(OCC)OCC)cc2)cc1)OCC,>767
6,CCOC(CNC(=N)Nc1ccc(Cc2ccc(NC(=N)NCC(OCC)OCC)cc2)cc1)OCC,>553
7,N=C(N)Nc1ccc2c(c1)Cc1cc(NC(=N)N)ccc1-2,196
8,N=C(N)Nc1ccc(Oc2ccc(NC(=N)N)cc2)cc1,8
9,N=C(N)Nc1ccc(Nc2ccc(NC(=N)N)cc2)cc1,30
10,N=C(N)Nc1ccc(S(=O)(=O)c2ccc(NC(=N)N)cc2)cc1,>51
11,N=C(N)Nc1ccc(Sc2ccc(NC(=N)N)cc2)cc1,26

# Tested on: Ferriprotoporphyrin IX
# Test: Inhibition of ferriprotoporphyrin 9 biomineralization
# Type: functional
# Conditions: not given
# How it was run: (§2)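 β-Hematin formation: hemin chloride (0.5 mg/mL in DMSO) with 0.5 M sodium acetate pH 4.4 and drug dilutions, 37 °C for 18–24 h. Pellet washed with DMSO, dissolved in 0.1 N NaOH, A405 read. Percent inhibition relative to solvent control. IC₅₀ derived, or percent inhibition at 1 mg/mL (highest concentration) given when no IC₅₀.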
row,Compound,pIC50
1,c1cc2c(cc1NC1=NCCN1)Cc1cc(NC3=NCCN3)ccc1-2,3.31
2,CCOC(CNC(=N)Nc1ccc(Nc2ccc(NC(=N)NCC(OCC)OCC)cc2)cc1)OCC,3.79
3,O=C(c1ccc(NC2=NCCN2)cc1)c1ccc(NC2=NCCN2)cc1,3.93
4,CC(C)(C)OC(=O)N1CCN(C(=O)OC(C)(C)C)C1=Nc1ccc(Nc2ccc(N=C3N(C(=O)OC(C)(C)C)CCN3C(=O)OC(C)(C)C)cc2)cc1,3.77

# Tested on: Ferriprotoporphyrin IX
# Test: Inhibition of ferriprotoporphyrin 9 biomineralization at 1 mg/ml
# Type: functional
# Conditions: not given
# How it was run: as §2
row,Compound,inhibition [%]
1,CC(C)(C)OC(=O)/N=C(/NC(=O)OC(C)(C)C)Nc1ccc(Nc2ccc(N/C(=N\C(=O)OC(C)(C)C)NC(=O)OC(C)(C)C)cc2)cc1,45
2,N=C(N)Nc1ccc(Cc2ccc(NC(=N)N)cc2)cc1,0
3,N=C(N)Nc1ccc(Oc2ccc(NC(=N)N)cc2)cc1,0
4,N=C(N)Nc1ccc(Nc2ccc(NC(=N)N)cc2)cc1,0
5,N=C(N)Nc1ccc(Sc2ccc(NC(=N)N)cc2)cc1,0
6,CC(C)(C)OC(=O)N1CCN(C(=O)OC(C)(C)C)C1=Nc1ccc(S(=O)(=O)c2ccc(N=C3N(C(=O)OC(C)(C)C)CCN3C(=O)OC(C)(C)C)cc2)cc1,27

# Tested on: Trypanosoma brucei rhodesiense
# Test: Antitrypanosomal activity against Trypanosoma brucei rhodesiense STIB900
# Type: functional, organism-based
# Conditions: not given
# How it was run: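 Bloodstream forms (10⁴ per well) in MEM with 15% heat-inactivated horse serum, 25 mM HEPES, 2-mercaptoethanol, hypoxanthine. 3-fold serial dilutions from 90 to 0.123 µg/mL, in duplicate. Incubation 72 h at 37 °C, 5% CO₂. Resazurin then added for 2–4 h more. Fluorescence read at ex 536 / em 588 nm.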
row,Compound,pIC50
1,c1cc2c(cc1NC1=NCCN1)Cc1cc(NC3=NCCN3)ccc1-2,8.31
2,O=S(=O)(c1ccc(NC2=NCCN2)cc1)c1ccc(NC2=NCCN2)cc1,4.49
3,N=C(N)Nc1ccc(C(=O)c2ccc(NC(=N)N)cc2)cc1,6.69
4,CC(C)(C)OC(=O)/N=C(/NC(=O)OC(C)(C)C)Nc1ccc(Nc2ccc(N/C(=N\C(=O)OC(C)(C)C)NC(=O)OC(C)(C)C)cc2)cc1,6.33
5,N=C(N)Nc1ccc(Cc2ccc(NC(=N)N)cc2)cc1,6.79
6,CCOC(CNC(=N)Nc1ccc(Nc2ccc(NC(=N)NCC(OCC)OCC)cc2)cc1)OCC,6.64
7,CCOC(CNC(=N)Nc1ccc(Cc2ccc(NC(=N)NCC(OCC)OCC)cc2)cc1)OCC,6.50
8,N=C(N)Nc1ccc2c(c1)Cc1cc(NC(=N)N)ccc1-2,7.62
9,N=C(N)Nc1ccc(Oc2ccc(NC(=N)N)cc2)cc1,6.71
10,N=C(N)Nc1ccc(Nc2ccc(NC(=N)N)cc2)cc1,7.66
11,O=C(c1ccc(NC2=NCCN2)cc1)c1ccc(NC2=NCCN2)cc1,5.69
12,N=C(N)Nc1ccc(S(=O)(=O)c2ccc(NC(=N)N)cc2)cc1,5.37
13,CC(C)(C)OC(=O)N1CCN(C(=O)OC(C)(C)C)C1=Nc1ccc(Nc2ccc(N=C3N(C(=O)OC(C)(C)C)CCN3C(=O)OC(C)(C)C)cc2)cc1,7.32
14,N=C(N)Nc1ccc(Sc2ccc(NC(=N)N)cc2)cc1,6.99
15,CC(C)(C)OC(=O)N1CCN(C(=O)OC(C)(C)C)C1=Nc1ccc(S(=O)(=O)c2ccc(N=C3N(C(=O)OC(C)(C)C)CCN3C(=O)OC(C)(C)C)cc2)cc1,5.59

# Tested on: not listed separately
# Test: Binding affinity for DNA assessed as thermal melting temperature
# Conditions: not given
# How it was run: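 Thermal melting of poly(dA)·poly(dT): DNA at 40 µM base with compound at 12 µM (ratio 0.3) in MES 0.01 M / EDTA 0.001 M buffer, pH 6.25. A260 followed from 20 to 95 °C at 0.5 °C/min. Value is ΔTm.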
row,Compound,ΔTm [°C]
1,c1cc2c(cc1NC1=NCCN1)Cc1cc(NC3=NCCN3)ccc1-2,44.1
2,O=S(=O)(c1ccc(NC2=NCCN2)cc1)c1ccc(NC2=NCCN2)cc1,12.1
3,N=C(N)Nc1ccc(C(=O)c2ccc(NC(=N)N)cc2)cc1,27.6
4,N=C(N)Nc1ccc(Cc2ccc(NC(=N)N)cc2)cc1,15
5,CCOC(CNC(=N)Nc1ccc(Nc2ccc(NC(=N)NCC(OCC)OCC)cc2)cc1)OCC,13.6
6,CCOC(CNC(=N)Nc1ccc(Cc2ccc(NC(=N)NCC(OCC)OCC)cc2)cc1)OCC,5.3
7,N=C(N)Nc1ccc(Oc2ccc(NC(=N)N)cc2)cc1,22.1
8,N=C(N)Nc1ccc(Nc2ccc(NC(=N)N)cc2)cc1,29.6
9,N=C(N)Nc1ccc(S(=O)(=O)c2ccc(NC(=N)N)cc2)cc1,12.8
10,N=C(N)Nc1ccc(Sc2ccc(NC(=N)N)cc2)cc1,20.1

# Tested on: Plasmodium falciparum
# Test: Antiplasmodial activity against Plasmodium falciparum K1 in [3H]hypoxanthine incorporation assay
# Type: functional, organism-based
# Conditions: K1, 72 h
# How it was run: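 K1 erythrocytic stages in RPMI 1640 without hypoxanthine with AlbuMax, human A⁺ red cells at 2.5% hematocrit, 0.3% parasitemia. Compounds taken from 10 mg/mL DMSO stock, tested as serial doubling dilutions at 37 °C in 4% CO₂/3% O₂/93% N₂. After 48 h, ³H-hypoxanthine (0.5 µCi) added for 24 h more; incorporation by scintillation counting. IC₅₀ from sigmoidal curves.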
row,Compound,pIC50
1,c1cc2c(cc1NC1=NCCN1)Cc1cc(NC3=NCCN3)ccc1-2,7.94
2,O=S(=O)(c1ccc(NC2=NCCN2)cc1)c1ccc(NC2=NCCN2)cc1,5.25
3,N=C(N)Nc1ccc(C(=O)c2ccc(NC(=N)N)cc2)cc1,7.17
4,CC(C)(C)OC(=O)/N=C(/NC(=O)OC(C)(C)C)Nc1ccc(Nc2ccc(N/C(=N\C(=O)OC(C)(C)C)NC(=O)OC(C)(C)C)cc2)cc1,7.11
5,N=C(N)Nc1ccc(Cc2ccc(NC(=N)N)cc2)cc1,7.49
6,CCOC(CNC(=N)Nc1ccc(Nc2ccc(NC(=N)NCC(OCC)OCC)cc2)cc1)OCC,6.95
7,CCOC(CNC(=N)Nc1ccc(Cc2ccc(NC(=N)NCC(OCC)OCC)cc2)cc1)OCC,7.44
8,N=C(N)Nc1ccc2c(c1)Cc1cc(NC(=N)N)ccc1-2,8.64
9,N=C(N)Nc1ccc(Oc2ccc(NC(=N)N)cc2)cc1,7.34
10,N=C(N)Nc1ccc(Nc2ccc(NC(=N)N)cc2)cc1,7.74
11,O=C(c1ccc(NC2=NCCN2)cc1)c1ccc(NC2=NCCN2)cc1,6.89
12,N=C(N)Nc1ccc(S(=O)(=O)c2ccc(NC(=N)N)cc2)cc1,6.35
13,CC(C)(C)OC(=O)N1CCN(C(=O)OC(C)(C)C)C1=Nc1ccc(Nc2ccc(N=C3N(C(=O)OC(C)(C)C)CCN3C(=O)OC(C)(C)C)cc2)cc1,7.23
14,N=C(N)Nc1ccc(Sc2ccc(NC(=N)N)cc2)cc1,7.46
15,CC(C)(C)OC(=O)N1CCN(C(=O)OC(C)(C)C)C1=Nc1ccc(S(=O)(=O)c2ccc(N=C3N(C(=O)OC(C)(C)C)CCN3C(=O)OC(C)(C)C)cc2)cc1,7.26

# Tested on: not listed separately
# Test: Selectivity index, ratio of IC50 for rat L6 cells to IC50 for Plasmodium falciparum K1
# Type: functional
# Conditions: not given
# How it was run: as §1
row,Compound,Ratio IC50
1,c1cc2c(cc1NC1=NCCN1)Cc1cc(NC3=NCCN3)ccc1-2,7252
2,O=S(=O)(c1ccc(NC2=NCCN2)cc1)c1ccc(NC2=NCCN2)cc1,>35
3,N=C(N)Nc1ccc(C(=O)c2ccc(NC(=N)N)cc2)cc1,40
4,CC(C)(C)OC(=O)/N=C(/NC(=O)OC(C)(C)C)Nc1ccc(Nc2ccc(N/C(=N\C(=O)OC(C)(C)C)NC(=O)OC(C)(C)C)cc2)cc1,48
5,N=C(N)Nc1ccc(Cc2ccc(NC(=N)N)cc2)cc1,88
6,CCOC(CNC(=N)Nc1ccc(Nc2ccc(NC(=N)NCC(OCC)OCC)cc2)cc1)OCC,>1548
7,CCOC(CNC(=N)Nc1ccc(Cc2ccc(NC(=N)NCC(OCC)OCC)cc2)cc1)OCC,>4861
8,N=C(N)Nc1ccc2c(c1)Cc1cc(NC(=N)N)ccc1-2,2043
9,N=C(N)Nc1ccc(Oc2ccc(NC(=N)N)cc2)cc1,36
10,N=C(N)Nc1ccc(Nc2ccc(NC(=N)N)cc2)cc1,36
11,O=C(c1ccc(NC2=NCCN2)cc1)c1ccc(NC2=NCCN2)cc1,>1658
12,N=C(N)Nc1ccc(S(=O)(=O)c2ccc(NC(=N)N)cc2)cc1,>500
13,CC(C)(C)OC(=O)N1CCN(C(=O)OC(C)(C)C)C1=Nc1ccc(Nc2ccc(N=C3N(C(=O)OC(C)(C)C)CCN3C(=O)OC(C)(C)C)cc2)cc1,166
14,N=C(N)Nc1ccc(Sc2ccc(NC(=N)N)cc2)cc1,76
15,CC(C)(C)OC(=O)N1CCN(C(=O)OC(C)(C)C)C1=Nc1ccc(S(=O)(=O)c2ccc(N=C3N(C(=O)OC(C)(C)C)CCN3C(=O)OC(C)(C)C)cc2)cc1,1025

# Tested on: L6
# Test: Cytotoxicity against rat L6 cells
# Type: cell-based
# Conditions: not given
row,Compound,pIC50
1,c1cc2c(cc1NC1=NCCN1)Cc1cc(NC3=NCCN3)ccc1-2,4.08
2,O=S(=O)(c1ccc(NC2=NCCN2)cc1)c1ccc(NC2=NCCN2)cc1,< 3.71
3,N=C(N)Nc1ccc(C(=O)c2ccc(NC(=N)N)cc2)cc1,5.57
4,CC(C)(C)OC(=O)/N=C(/NC(=O)OC(C)(C)C)Nc1ccc(Nc2ccc(N/C(=N\C(=O)OC(C)(C)C)NC(=O)OC(C)(C)C)cc2)cc1,5.43
5,N=C(N)Nc1ccc(Cc2ccc(NC(=N)N)cc2)cc1,5.55
6,CCOC(CNC(=N)Nc1ccc(Nc2ccc(NC(=N)NCC(OCC)OCC)cc2)cc1)OCC,< 3.76
7,CCOC(CNC(=N)Nc1ccc(Cc2ccc(NC(=N)NCC(OCC)OCC)cc2)cc1)OCC,< 3.76
8,N=C(N)Nc1ccc2c(c1)Cc1cc(NC(=N)N)ccc1-2,5.33
9,N=C(N)Nc1ccc(Oc2ccc(NC(=N)N)cc2)cc1,5.79
10,N=C(N)Nc1ccc(Nc2ccc(NC(=N)N)cc2)cc1,6.19
11,O=C(c1ccc(NC2=NCCN2)cc1)c1ccc(NC2=NCCN2)cc1,< 3.67
12,N=C(N)Nc1ccc(S(=O)(=O)c2ccc(NC(=N)N)cc2)cc1,< 3.65
13,CC(C)(C)OC(=O)N1CCN(C(=O)OC(C)(C)C)C1=Nc1ccc(Nc2ccc(N=C3N(C(=O)OC(C)(C)C)CCN3C(=O)OC(C)(C)C)cc2)cc1,5.01
14,N=C(N)Nc1ccc(Sc2ccc(NC(=N)N)cc2)cc1,5.58
15,CC(C)(C)OC(=O)N1CCN(C(=O)OC(C)(C)C)C1=Nc1ccc(S(=O)(=O)c2ccc(N=C3N(C(=O)OC(C)(C)C)CCN3C(=O)OC(C)(C)C)cc2)cc1,4.25
